# Assay results taken from ChEMBL document CHEMBL1157407, “Inhibitors of bacterial multidrug efflux pumps from the resin glycosides of Ipomoea murucoides” (2008).
# What was measured:
# Format in all cases: functional
# HEp-2 = assay: Cytotoxicity against human Hep2 cells after 72 hrs; conditions: HEp-2, 72 h, read-out: ED50 (the source's name)
# How it was run: (§1)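 Cells grown in RPMI 1640 with 10% fetal bovine serum at 37 °C, 5% CO2, humidified. Log-phase cells treated in triplicate with test samples at 0.16–20 μg/mL for 72 h. Growth read by the NCI sulforhodamine method. ED50 is the dose inhibiting 50% of control growth, estimated from a semilog plot of concentration against percentage of viable cells.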
# Staphylococcus aureus [1] = assay: Antimicrobial activity against methicillin-resistant Staphylococcus aureus XU212
# How it was run: (§2)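 Broth microdilution MIC per NCCLS guidelines, at least in duplicate, in cation-adjusted Mueller-Hinton broth (20 mg/L Ca2+, 10 mg/L Mg2+). Strains grown on nutrient agar first. Inoculum 5×10^5 cfu prepared in 0.9% saline against a McFarland standard. Compounds dissolved in DMSO, 2-fold serial dilutions, final 1–512 µg/mL (DMSO ≤3.125% v/v). MIC taken as lowest concentration with no visible growth.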
# Staphylococcus aureus [2] = assay: Antimicrobial activity against Staphylococcus aureus ATCC 25923
# How it was run: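 Broth microdilution MIC per NCCLS guidelines, at least in duplicate. Inoculum 5×10^5 cfu prepared in 0.9% saline against a McFarland standard. Cation-adjusted Mueller-Hinton broth with 20 mg/L Ca2+ and 10 mg/L Mg2+. Compounds dissolved in DMSO, then 2-fold serial dilutions, final 1–512 μg/mL; DMSO at most 3.125% v/v. MIC is the lowest concentration giving no visible growth.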
# Staphylococcus aureus [3] = assay: Antimicrobial activity against epidemic methicillin-resistant Staphylococcus aureus 15 containing mecA gene; how it was run: as §2
# Staphylococcus aureus [4] = assay: Antimicrobial activity against multidrug-resistant Staphylococcus aureus over expressing NorA MDR efflux pump; how it was run: as §2
# KB = assay: Cytotoxicity against human KB cells after 72 hrs; conditions: read-out: ED50 (the source's name); how it was run: as §1
# HeLa = assay: Cytotoxicity against human HeLa cells after 72 hrs; conditions: read-out: ED50 (the source's name); how it was run: as §1
SMILES,EC50 (HEp-2),MIC (Staphylococcus aureus [1]),MIC (Staphylococcus aureus [2]),MIC (Staphylococcus aureus [3]),MIC (Staphylococcus aureus [4]),EC50 (KB),EC50 (HeLa)
COC(=O)[C@H]1[C@H]2C[C@@H]3c4[nH]c5cc(OC)ccc5c4CCN3C[C@H]2C[C@@H](OC(=O)c2cc(OC)c(OC)c(OC)c2)[C@@H]1OC [RESERPINE],> 20 µg/mL,,,,,,
CN(C)[C@@H]1C(O)=C(C(N)=O)C(=O)[C@@]2(O)C(O)=C3C(=O)c4c(O)cccc4[C@@](C)(O)[C@H]3C[C@@H]12 [TETRACYCLINE],,512 µg/mL,> 512 µg/mL,256 µg/mL,32 µg/mL,,
CCCCC[C@H]1CCCCCCCCCC(=O)O[C@H]2[C@H](O[C@H]3[C@H](O1)O[C@H](C)[C@H](O)[C@@H]3O)O[C@@H](C)[C@H](O[C@@H]1O[C@@H](C)[C@H](O[C@@H]3O[C@@H](C)[C@H](OC(=O)[C@@H](C)CC)[C@@H](O)[C@H]3O)[C@@H](O[C@@H]3O[C@H](CO)[C@@H](O)[C@H](O)[C@H]3O)[C@H]1OC(=O)[C@@H](C)CC)[C@H]2O [MURUCOIDIN IV],4 µg/mL,> 512 µg/mL,> 512 µg/mL,> 512 µg/mL,> 512 µg/mL,15 µg/mL,> 20 µg/mL
CCCCC[C@H]1CCCCCCCCCC(=O)O[C@H]2[C@@H](O)[C@H](O[C@H]3[C@H](O1)O[C@H](C)[C@H](O)[C@@H]3O)O[C@@H](C)[C@@H]2O[C@@H]1O[C@@H](C)[C@H](O[C@@H]2O[C@@H](C)[C@H](OC(=O)[C@@H](C)CC)[C@@H](O)[C@H]2O)[C@@H](O[C@@H]2O[C@H](CO)[C@@H](O)[C@H](O)[C@H]2O)[C@H]1OC(=O)[C@@H](C)CC [MURUCOIDIN V],> 20 µg/mL,256 µg/mL,> 512 µg/mL,128 µg/mL,64 µg/mL,> 20 µg/mL,13.2 µg/mL
CCn1cc(C(=O)O)c(=O)c2cc(F)c(N3CCNCC3)cc21 [NORFLOXACIN],> 20 µg/mL,512 µg/mL,> 512 µg/mL,256 µg/mL,32 µg/mL,,
CCCCC[C@H]1CCCCCCCCCC(=O)O[C@H]2[C@H](O[C@H]3[C@H](O1)O[C@H](CO)[C@@H](O)[C@@H]3O)O[C@@H](C)[C@H](O[C@@H]1O[C@@H](C)[C@H](O[C@@H]3O[C@@H](C)[C@H](OC(=O)C(C)C)[C@@H](O)[C@H]3O)[C@@H](O[C@@H]3O[C@@H](C)[C@H](O)[C@@H](O)[C@H]3O)[C@H]1OC(=O)[C@@H](C)CC)[C@H]2O [MURUCOIDIN VII],> 20 µg/mL,512 µg/mL,> 512 µg/mL,256 µg/mL,32 µg/mL,> 20 µg/mL,> 20 µg/mL
CCCCC[C@H]1CCCCCCCCCC(=O)O[C@H]2[C@@H](O)[C@H](O[C@H]3[C@H](O1)O[C@H](C)[C@H](O)[C@@H]3O)O[C@@H](C)[C@@H]2O[C@@H]1O[C@@H](C)[C@H](O[C@@H]2O[C@@H](C)[C@H](OC(=O)[C@@H](C)CC)[C@@H](O)[C@H]2O)[C@@H](O[C@@H]2O[C@@H](C)[C@H](O)[C@@H](O)[C@H]2O)[C@H]1OC(=O)[C@@H](C)CC [STOLONIFERIN I],> 20 µg/mL,256 µg/mL,> 512 µg/mL,512 µg/mL,64 µg/mL,> 20 µg/mL,> 20 µg/mL
CC[C@]1(O)C[C@@H]2CN(CCc3c([nH]c4ccccc34)[C@@](C(=O)OC)(c3cc4c(cc3OC)N(C)[C@H]3[C@@](O)(C(=O)OC)[C@H](OC(C)=O)[C@]5(CC)C=CCN6CC[C@]43[C@@H]65)C2)C1 [VINBLASTINE],> 20 µg/mL,,,,,> 20 µg/mL,> 20 µg/mL
CCCCC[C@H]1CCCCCCCCCC(=O)O[C@H]2[C@@H](O)[C@H](O[C@H]3[C@H](O1)O[C@H](C)[C@H](O)[C@@H]3O)O[C@@H](C)[C@@H]2O[C@@H]1O[C@@H](C)[C@H](O[C@@H]2O[C@@H](C)[C@H](OC(=O)[C@@H](C)CC)[C@@H](O)[C@H]2O)[C@@H](O[C@@H]2O[C@@H](C)[C@H](O)[C@@H](O)[C@H]2O)[C@H]1OC(=O)CCCCCC[C@H](O)CCCC [MURUCOIDIN X],> 20 µg/mL,> 512 µg/mL,> 512 µg/mL,> 512 µg/mL,> 512 µg/mL,15.7 µg/mL,> 20 µg/mL
CCCCC[C@H]1CCCCCCCCCC(=O)O[C@H]2[C@H](O[C@H]3[C@H](O1)O[C@H](CO)[C@@H](O)[C@@H]3O)O[C@@H](C)[C@H](O[C@@H]1O[C@@H](C)[C@H](O[C@@H]3O[C@@H](C)[C@H](OC(=O)[C@@H](C)CC)[C@@H](O)[C@H]3O)[C@@H](O[C@@H]3O[C@@H](C)[C@H](O)[C@@H](O)[C@H]3O)[C@H]1OC(=O)[C@@H](C)CC)[C@H]2O [MURUCOIDIN VIII],14.2 µg/mL,> 512 µg/mL,> 512 µg/mL,> 512 µg/mL,> 512 µg/mL,17.9 µg/mL,16.4 µg/mL
CCCCC[C@H]1CCCCCCCCCC(=O)O[C@H]2[C@H](O[C@H]3[C@H](O1)O[C@H](C)[C@H](O)[C@@H]3O)O[C@@H](C)[C@H](O[C@@H]1O[C@@H](C)[C@H](O[C@@H]3O[C@@H](C)[C@H](OC(=O)[C@@H](C)CC)[C@@H](O)[C@H]3O)[C@@H](O[C@@H]3O[C@@H](C)[C@H](O)[C@@H](O)[C@H]3O)[C@H]1OC(=O)[C@@H](C)CC)[C@H]2O [MURUCOIDIN III],10.7 µg/mL,> 512 µg/mL,> 512 µg/mL,> 512 µg/mL,> 512 µg/mL,15.4 µg/mL,> 20 µg/mL
CCCCC[C@H]1CCCCCCCCCC(=O)O[C@H]2[C@@H](O)[C@H](O[C@H]3[C@H](O1)O[C@H](C)[C@H](O)[C@@H]3O)O[C@@H](C)[C@@H]2O[C@@H]1O[C@@H](C)[C@H](O[C@@H]2O[C@@H](C)[C@H](OC(=O)C(C)C)[C@@H](O)[C@H]2O)[C@@H](O[C@@H]2O[C@@H](C)[C@H](O)[C@@H](O)[C@H]2O)[C@H]1OC(=O)[C@@H](C)CC [MURUCOIDIN IX],10.2 µg/mL,> 512 µg/mL,> 512 µg/mL,> 512 µg/mL,> 512 µg/mL,> 20 µg/mL,12.4 µg/mL
CCCCCCCCCCCC(=O)O[C@H]1[C@H](O[C@@H]2[C@H]3OC(=O)CCCCCCCCC[C@H](CCCCC)O[C@@H]4O[C@H](C)[C@H](O)[C@H](O)[C@H]4O[C@H](O[C@H]2C)[C@@H]3O)O[C@@H](C)[C@H](O[C@@H]2O[C@@H](C)[C@H](OC(=O)[C@@H](C)CC)[C@@H](O)[C@H]2O)[C@H]1O[C@@H]1O[C@@H](C)[C@H](O)[C@@H](O)[C@H]1O [PESCAPREIN III],4.7 µg/mL,> 512 µg/mL,> 512 µg/mL,> 512 µg/mL,> 512 µg/mL,15.7 µg/mL,> 20 µg/mL
CCCCCCCCCCCC(=O)O[C@H]1[C@H](O[C@@H]2[C@H]3OC(=O)CCCCCCCCC[C@H](CCCCC)O[C@@H]4O[C@H](C)[C@H](O)[C@H](O)[C@H]4O[C@H](O[C@H]2C)[C@@H]3O)O[C@@H](C)[C@H](O[C@@H]2O[C@@H](C)[C@H](OC(=O)[C@@H](C)CC)[C@@H](O)[C@H]2O)[C@H]1O[C@@H]1O[C@H](CO)[C@@H](O)[C@H](O)[C@H]1O [MURUCOIDIN XI],> 20 µg/mL,> 512 µg/mL,> 512 µg/mL,> 512 µg/mL,> 512 µg/mL,12.1 µg/mL,> 20 µg/mL
CCCCC[C@H]1CCCCCCCCCC(=O)O[C@H]2[C@H](O[C@H]3[C@H](O1)O[C@H](C)[C@H](O)[C@@H]3O)O[C@@H](C)[C@H](O[C@@H]1O[C@@H](C)[C@H](O[C@@H]3O[C@@H](C)[C@H](O)[C@@H](O)[C@H]3O)[C@@H](O[C@@H]3O[C@@H](C)[C@H](O)[C@@H](O)[C@H]3O)[C@H]1OC(=O)[C@@H](C)CC)[C@H]2O [MURUCOIDIN I],> 20 µg/mL,512 µg/mL,> 512 µg/mL,256 µg/mL,32 µg/mL,> 20 µg/mL,> 20 µg/mL
CCCCC[C@H]1CCCCCCCCCC(=O)O[C@H]2[C@H](O)[C@@H](CO)O[C@@H](O[C@H]3[C@H](O1)O[C@H](C)[C@H](O)[C@@H]3O)[C@@H]2O[C@@H]1O[C@@H](C)[C@H](OC(=O)[C@@H](C)CC)[C@@H](O[C@@H]2O[C@@H](C)[C@H](O)[C@@H](O)[C@H]2O)[C@H]1OC(=O)[C@@H](C)CC [TRICOLORIN A],1.6 µg/mL,8 µg/mL,16 µg/mL,4 µg/mL,8 µg/mL,1 µg/mL,4.7 µg/mL
CCCCC[C@H]1CCCCCCCCCC(=O)O[C@H]2[C@H](O)[C@@H](CO)O[C@@H](O[C@H]3[C@H](O1)O[C@H](C)[C@@H](O)[C@@H]3O)[C@@H]2O[C@@H]1O[C@@H](C)[C@H](OC(=O)[C@@H](C)CC)[C@@H](O[C@@H]2O[C@@H](C)[C@H](O)[C@@H](O)[C@H]2O)[C@H]1OC(=O)[C@@H](C)CC [TRICOLORIN E],> 20 µg/mL,8 µg/mL,16 µg/mL,8 µg/mL,8 µg/mL,> 20 µg/mL,> 20 µg/mL
